Here are results for one compound from ChEMBL document CHEMBL4316598, “Synthesis, antiproliferative and apoptosis induction potential activities of novel bis(indolyl)hydrazide-hydrazone derivatives” (Bioorg Med Chem, 2019).

The structures appear in SMILES notation. Calls of active or inactive are those of the source. The calls are words filed in the database; no cut-off is given here. Some results are limits rather than exact numbers.

For data set [1], the system named is HeLa. In words: Induction of apoptosis in human HeLa cells assessed as necrotic cells at 1 uM after 8 hrs by annexin-V FITC/propidium iodide staining based flow cytometric analysis relative to control. Format: functional. Put shortly: (§1)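 Cells were grown in DMEM with 10% heat-inactivated FBS at 37 °C and 5% CO₂, then plated at 500,000 cells/well in 24-well plates. They were treated from a DMSO stock (DMSO ≤0.1%) for 8, 12 or 16 h. After a PBS wash, cells were resuspended in binding buffer (10 mM HEPES pH 7.4, 2.5 mM CaCl₂, 140 mM NaCl, 0.1% BSA), stained 40 min with FITC-annexin V, then with PI, and run on the flow cytometer immediately. Values are the mean of three independent experiments.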
Background: A flow cytometer gives signals particle by particle.

For data set [2], the system named is MCF7. Briefly: Induction of caspase-dependent apoptosis in human MCF7 cells assessed as activation of caspase-7 at 1 to 3 uM after 24 hrs by Western blot analysis. Format: functional, cell-based. The gist of the method: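 Cells were treated at 1, 3 and 5 µM for 24 h at 37 °C. Lysis was in ice-cold Triton X-100 buffer with protease and phosphatase inhibitors; nuclear proteins were extracted separately. Protein was quantified by BCA. Lysates were separated by electrophoresis, transferred to nitrocellulose and blocked in non-fat milk for 1 h. Primary antibody was applied overnight at 4 °C and secondary for 1 h at 28 °C. Detection was by enhanced chemiluminescence.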
Background: A western blot detects proteins with antibodies after separation by electrophoresis.

Data set [3] relates to MCF7. In words: Induction of ERK/MAPK signal transduction pathway in human MCF7 cells assessed as increase in p53 expression. The class given is cell-based.
For data set [4], the system named is MCF7. Briefly: Effect on mitochondrial membrane potential in human MCF7 cells assessed as shift change at 5 uM after 2 hrs by Rhodamine 123 dye-based fluorescence assay. Format: functional, cell-based. Put shortly:
(§2)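 Mitochondrial potential: HeLa or MCF-7 cells treated with 5 µM (final) for 1, 2, 4 and 8 h. Rhodamine 123 added, cells incubated 30 min at 37 °C, washed with PBS, and analysed by flow cytometry. Fluorescence histogram shift is compared with control.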

In data set [5] the test system is HeLa. Briefly: Effect on mitochondrial membrane potential in human HeLa cells assessed as shift change at 5 uM measured over 4 hrs by Rhodamine 123 dye-based fluorescence assay. Format: functional, cell-based. The gist of the method:
as §2

For data set [6], the system named is HeLa. Briefly: Induction of nitric oxide production in human HeLa cells at 1 uM measured over 8 hrs by Griess reaction based assay relative to control. The class given is functional. The gist of the method:
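Cells were plated at 2×10⁶ cells/well in 24-well plates for 12 h, then treated at 1, 5 and 10 µM for 8 h at 37 °C. Culture supernatant was mixed with Griess reagent (0.002% N-1-naphthylethylenediamine, 0.5% sulfanilic acid, 14% glacial acetic acid). Nitric oxide was quantified by absorbance at 550 nm.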
On the technique in general: Nitrite, measured by Griess reagent, commonly stands in for NO production.

Data set [7] deals with MCF7. In words: Induction of ERK/MAPK signal transduction pathway in human MCF7 cells assessed as increase in c-fos level. Format: cell-based.
The subject of data set [8] is HeLa. In words: Induction of apoptosis in human HeLa cells assessed as early apoptotic cells at 1 uM after 16 hrs by annexin-V FITC/propidium iodide staining based flow cytometric analysis relative to control. Format: functional. The gist of the method:
as §1

Data set [9] is described as follows: Cytotoxicity against HEK293 cells assessed as cell viability at 200 uM after 4 hrs by MTT assay relative to control. The class given is cell-based. Particulars: human, read-out: Activity. Put shortly: (§3)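 MTT: 10,000–20,000 cells/well attached for 16 h, then washed twice with serum-free RPMI. Treated with 1–200 µM for 4 h, 3 parallel runs per concentration. MTT added for 2 h; medium partly removed and isopropanol added. A590 read. Viability = (A treated − A doxorubicin)/(A medium − A doxorubicin)×100. Mean of three experiments, triplicate wells each.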

Data set [10] relates to HeLa. Briefly: Induction of caspase-dependent apoptosis in human HeLa cells assessed as activation of caspase-3 at 1 to 3 uM after 24 hrs by Western blot analysis. The class given is functional, cell-based. Put shortly:
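Cleaved caspase-3 immunoblot. Cells were exposed at 1, 3 and 5 µM for 24 h at 37 °C, with paclitaxel 3 µM as positive control. Lysis was in ice-cold Triton X-100 buffer, and protein was measured by BCA. Lysates were separated by electrophoresis, transferred to nitrocellulose and blocked in milk. Primary antibody was applied overnight at 4 °C and secondary for 1 h at 28 °C. Detection was by enhanced chemiluminescence.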

Data set [11] has as its system MCF7. Briefly: Induction of apoptosis in human MCF7 cells assessed as late apoptotic cells at 1 uM after 16 hrs by annexin-V FITC/propidium iodide staining based flow cytometric analysis relative to control. Format: functional. The gist of the method: as §1
Data set [12] has as its system HeLa. Briefly: Induction of apoptosis in human HeLa cells assessed as viable cells at 1 uM after 8 hrs by annexin-V FITC/propidium iodide staining based flow cytometric analysis relative to control. Format: functional. The conditions noted are these: read-out: Activity. The gist of the method:
as §1

Data set [13] addresses T1, Mitogen-activated protein kinase; ERK1/ERK2 (Homo sapiens) (UniProt P27361+P28482). Briefly: Activation of ERK1/2 phosphorylation in human HeLa cells assessed as increase in ratio of phosphorylated ERK1/2 to total ERK1/2 level at 5 uM in presence of ERK1/2 inhibitor PD98059 by ELISA. The class given is cell-based. The gist of the method: (§4)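 Cell-based ELISA: HeLa or MCF-7 cells (20×10^3/well) grown overnight at 37 °C, 5% CO2, treated with 5 μM, then fixed and blocked. Probed with rabbit anti-total and anti-phospho P38, JNK or ERK1/2 (1:100), then HRP anti-rabbit IgG. Result is the phospho/total ratio; inhibitor arms use […], […] or SP600125. n=3.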

For data set [14], the system named is HeLa. In words: Induction of apoptosis in human HeLa cells assessed as up-regulation of total p53 level at 5 uM after 12 hrs by sandwich ELISA. Format: functional, cell-based. The gist of the method:
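Cells were treated at 5 µM for 12, 24 and 48 h. Lysis was in ice-cold lysis buffer with 1 mM PMSF (5 min on ice), followed by three freeze-thaw cycles and a 10 min spin at 4 °C. Acetylated and total p53 were measured in the supernatant by kit sandwich ELISA, read at 450 nm. The control index is sample absorbance divided by that of untreated cells at the same time. Values are mean ± SD of triplicate experiments.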

Data set [15] deals with MCF7. Briefly: Induction of apoptosis in human MCF7 cells assessed as viable cells at 1 uM after 8 hrs by annexin-V FITC/propidium iodide staining based flow cytometric analysis relative to control. The class given is functional. The conditions noted are these: MCF7, 8 h, read-out: Activity. Put shortly: as §1
Data set [16] relates to MCF7. In words: Induction of apoptosis in human MCF7 cells assessed as early apoptotic cells at 1 uM after 12 hrs by annexin-V FITC/propidium iodide staining based flow cytometric analysis relative to control. The class given is functional. The gist of the method: as §1
In data set [17] the test system is HeLa. In words: Induction of apoptosis in human HeLa cells assessed as late apoptotic cells at 1 uM after 16 hrs by annexin-V FITC/propidium iodide staining based flow cytometric analysis relative to control. The class given is functional. Put shortly:
as §1

Data set [18] concerns HeLa. Briefly: Induction of apoptosis in human HeLa cells assessed as early apoptotic cells at 1 uM after 8 hrs by annexin-V FITC/propidium iodide staining based flow cytometric analysis relative to control. Format: functional. Put shortly: as §1
The next data set deals with HEK293. In words: Cytotoxicity against HEK293 cells assessed as reduction in cell viability after 4 hrs by MTT assay. The class given is cell-based, Homo sapiens. The conditions noted are these: Homo sapiens, HEK293, 4 h; read-out: IC50. The gist of the method:
as §3

Data set [19] concerns the target T1, Mitogen-activated protein kinase; ERK1/ERK2 (Homo sapiens). In words: Activation of ERK1/2 phosphorylation in human MCF7 cells assessed as increase in ratio of phosphorylated ERK1/2 to total ERK1/2 level at 5 uM by ELISA. The class given is cell-based. Put shortly: as §4
Data set [20] has the same target. In words: Activation of ERK1/2 phosphorylation in human MCF7 cells assessed as increase in ratio of phosphorylated ERK1/2 to total ERK1/2 level at 5 uM in presence of ERK1/2 inhibitor PD98059 by ELISA. Format: cell-based. Put shortly: as §4

A word on the IC50: it is the concentration that inhibits the measured activity by half.

T1 sequence (P27361 whole entry, looked up): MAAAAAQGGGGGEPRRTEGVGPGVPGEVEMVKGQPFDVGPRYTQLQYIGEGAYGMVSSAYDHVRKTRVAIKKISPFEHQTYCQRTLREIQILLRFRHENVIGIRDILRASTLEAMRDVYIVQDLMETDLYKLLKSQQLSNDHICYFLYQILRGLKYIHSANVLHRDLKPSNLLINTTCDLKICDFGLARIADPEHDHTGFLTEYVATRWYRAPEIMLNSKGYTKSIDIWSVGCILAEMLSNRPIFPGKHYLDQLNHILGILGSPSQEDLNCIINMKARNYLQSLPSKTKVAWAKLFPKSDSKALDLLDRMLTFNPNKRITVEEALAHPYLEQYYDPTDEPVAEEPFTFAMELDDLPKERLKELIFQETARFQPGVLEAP
T1 sequence (P28482 whole entry, looked up): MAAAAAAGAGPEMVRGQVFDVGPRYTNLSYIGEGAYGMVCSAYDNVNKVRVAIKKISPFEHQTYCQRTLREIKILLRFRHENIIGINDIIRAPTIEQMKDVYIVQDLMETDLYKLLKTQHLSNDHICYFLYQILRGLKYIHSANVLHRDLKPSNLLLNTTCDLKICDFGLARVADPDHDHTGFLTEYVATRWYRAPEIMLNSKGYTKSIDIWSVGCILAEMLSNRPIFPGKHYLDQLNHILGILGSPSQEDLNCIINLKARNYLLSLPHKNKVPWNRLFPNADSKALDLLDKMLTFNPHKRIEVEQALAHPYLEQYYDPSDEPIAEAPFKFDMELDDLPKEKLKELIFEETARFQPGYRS

As to `Cn1cc(/C=N\NC(=O)c2cn(C)c3ccc(Br)cc23)c2ccccc21`, the Activity with HeLa [1] is given as 0.57%; with HeLa [6], 29.8%; with HeLa [8], 12.23%; with MCF7 [11], 58.43%; in the data set with MCF7 [16] it was 21.18%; in the data set on HeLa [17] it was 71.74%. In addition, the Activity in the data set on HeLa [18] is given as 19.15%. Besides, the result (with MCF7 [2]; with HeLa [10]; in data set [13]; in [20]) was inactive. Besides, the result (in the data set on MCF7 [3]; in the data set with MCF7 [4]; with HeLa [5]; in the data set with MCF7 [7]; with HeLa [14]; in [19]) was Active. In addition, the viability at 4 h, 200 µM in [9] worked out at 95%. In addition, the values for the viability at 1 µM with HeLa [12] and in the data set with MCF7 [15] were 68.8% and 93.4%, respectively. Moreover, the IC50 in the data set with HEK293 is above 200 µM.
